Measured values published in ChEMBL document CHEMBL1146725, “Discovery and SAR of potent, orally available and brain-penetrable 5,6-dihydro-4H-3-thia-1-aza-benzo[e]azulen- and 4,5-dihydro-6-oxa-3-thia-1-aza-benzo[e]azulen derivatives as neuropeptide Y Y5 receptor antagonists” (Bioorg Med Chem Lett, 2004).
Several values for one entry are separate records, joined by “and”; a condition that tells them apart may be missing. Identical values can stand only once.

Key:
Rattus norvegicus [1] = test: (§1) Concentration (30 mg/kg, p.o.) in rat hypothalamus after 2 hours; assay type: ADME, organism-based; conditions: in vivo, po, 2 h
Procedure, shortened: (§2)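 Male rats (RA238), fasted overnight, given 30 mg/kg by oral gavage (5 mL/kg) in 20% Cremophore EL/water (w/w). Plasma and hypothalamus were sampled at 2 and 6 h post-dose and levels measured by LC-MS. Values are the mean of 3-6 animals per time point, as µg/mL plasma and µg/g hypothalamus.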

[2] = as §1; assay type: ADME, organism-based; conditions: hypothalamus, po; procedure, shortened: as §2
Rattus norvegicus [3] = test: Concentration (30 mg/kg, p.o.) in rat hypothalamus after 6 hours; assay type: ADME, organism-based; conditions: in vivo, po, 6 h; procedure, shortened: as §2
Rattus norvegicus [4] = test: Concentration (30 mg/kg, p.o.) in rat plasma after 6 hours; assay type: ADME, organism-based; conditions: in vivo, po, 6 h; procedure, shortened: as §2
Rattus norvegicus [5] = test: (§3) Concentration (30 mg/kg, p.o.) in rat plasma after 2 hours; assay type: ADME, organism-based; conditions: in vivo, po, 2 h; procedure, shortened: as §2
[6] = as §3; assay type: ADME, organism-based; conditions: plasma, po; procedure, shortened: as §2
[7] = target: T1, Neuropeptide Y receptor type 5 (Homo sapiens, UniProt Q15761); test: In vitro binding affinity against human neuropeptide Y5 receptor
T1 sequence (Q15761 whole entry): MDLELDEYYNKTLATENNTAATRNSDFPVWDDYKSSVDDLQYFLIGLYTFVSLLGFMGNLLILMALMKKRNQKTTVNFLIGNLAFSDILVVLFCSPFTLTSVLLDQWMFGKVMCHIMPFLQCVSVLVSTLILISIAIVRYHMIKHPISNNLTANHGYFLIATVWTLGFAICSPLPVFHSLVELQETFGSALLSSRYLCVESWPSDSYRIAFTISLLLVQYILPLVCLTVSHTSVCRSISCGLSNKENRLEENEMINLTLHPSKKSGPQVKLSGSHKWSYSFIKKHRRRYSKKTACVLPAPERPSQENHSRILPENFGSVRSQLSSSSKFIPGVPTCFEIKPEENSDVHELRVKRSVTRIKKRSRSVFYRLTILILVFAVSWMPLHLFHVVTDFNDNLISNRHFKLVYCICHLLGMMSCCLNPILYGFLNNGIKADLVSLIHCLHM

## O=C([C@@H]1CCCO1)N1CCC(CNc2nc3c(s2)CCCc2ccc(F)cc2-3)CC1
Rattus norvegicus [1]
  Concentration: 6.69 µg/g
[2]
  concentration at 2 h: 6690 ng/g
Rattus norvegicus [3]
  Concentration: 1.33 µg/g and 0.64 µg/g
Rattus norvegicus [4]
  Concentration: 320 ng/mL and 140 ng/mL
Rattus norvegicus [5]
  Concentration: 1600 ng/mL
[6]
  concentration at 2 h: 1600 ng/mL
[7]
  IC50: 2 nM
